Data as given in ChEMBL document CHEMBL3621166, “Synthesis, Structure-Activity Relationship, and Mechanistic Investigation of Lithocholic Acid Amphiphiles for Colon Cancer Therapy” (Medchemcomm, 2015).
The source made the active and inactive calls. The calls are words filed in the database; no cut-off is given here.

Experiments:
[1] = Cytotoxicity against human HCT8 cells assessed as cell viability after 48 hrs by MTT assay; assay type: functional, cell-based; details: HCT-8, 48 h
[2] = Cytotoxicity against human DLD1 cells assessed as cell viability after 48 hrs by MTT assay; assay type: functional, cell-based; details: DLD-1, 48 h
[3] = system: HCT-116; assay: Cytotoxicity against human HCT116 cells assessed as cell viability after 48 hrs by MTT assay; assay type: functional, cell-based; details: HCT-116, 48 h
[4] = Retention time of the compound by HPLC method; assay type: physicochemical
[5] = system: HCT-116; assay: Induction of apoptosis in human HCT116 cells assessed as early apoptotic cells at 50 uM after 48 hrs using annexin-V FITC and propidium iodide staining by flow cytometry (reference value: 4.80%); assay type: functional
[6] = Cell cycle arrest in human DLD1 cells assessed as accumulation at sub-G1 phase at 50 uM after 48 hrs using propidium iodide staining by FACS analysis; assay type: functional, cell-based; details: DLD-1
Method in brief: (§1)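 Cells seeded at ~2 × 10^5 per well, treated after 24 h at 15, 25 and 50 μM for 48 h. Harvested by trypsin, washed in cold PBS and fixed in 70% ice-cold ethanol. RNase-treated 1 h at 37 °C, stained with propidium iodide (50 μg mL−1) 20 min at room temperature, and analysed by FACS. Triplicate, mean ± SD.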

[7] = system: HCT-116; assay: Inhibition of colony formation in human HCT116 cells at 15 uM after 2 weeks using crystal violet staining; assay type: functional; details: HCT-116, 336 h
[8] = system: A549; assay: Selectivity ratio of human DLD1 cells over human A549 cells; assay type: functional
[9] = system: HCT-116; assay: Inhibition of colony formation in human HCT116 cells at 50 uM after 2 weeks using crystal violet staining; assay type: functional, cell-based
Method in brief: (§2)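 Cells plated at 200 per well and treated after 24 h adherence at 15, 25 or 50 μM. Colonies stained with crystal violet after 2 weeks and counted. Plating efficiency taken from untreated wells, survival fraction from treated colony counts. Two experiments in duplicate, mean ± SD.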

[10] = system: HCT-116; assay: Induction of apoptosis in human HCT116 cells assessed as apoptotic cells at 25 uM after 48 hrs using annexin-V FITC and propidium iodide staining by flow cytometry relative to lithocholic acid; assay type: functional
[11] = Selectivity ratio of human HCT8 cells over CHO cells; assay type: ADME, cell-based; details: Chinese hamster (CHO), HCT8 cells versus CHO cells
[12] = system: HCT-116; assay: Induction of apoptosis in human HCT116 cells assessed as early apoptotic cells at 15 uM after 48 hrs using annexin-V FITC and propidium iodide staining by flow cytometry (reference value: 4.80%); assay type: functional
[13] = system: HCT-116; assay: Cell cycle arrest in human HCT116 cells assessed as accumulation at sub-G1 phase at 50 uM after 48 hrs using propidium iodide staining by FACS analysis; assay type: functional
[14] = system: HCT-116; assay: Induction of apoptosis in human HCT116 cells assessed as increased level of cleaved caspase-3 at 10 to 50 uM by Western blot analysis; assay type: functional, cell-based
[15] = system: DLD-1; assay: Inhibition of colony formation in human DLD1 cells at 15 to 50 uM after 2 weeks using crystal violet staining; assay type: functional, cell-based; method in brief: as §2
[16] = system: HCT-116; assay: Induction of apoptosis in human HCT116 cells assessed as decreased level of procaspase-8 at 50 uM by Western blot analysis; assay type: functional, cell-based
[17] = system: HCT-8; assay: Ratio of lithocholic acid IC50 to compound IC50 for human HCT8 cells assessed as cell viability after 48 hrs by MTT assay; assay type: functional
[18] = system: HCT-116; assay: Induction of apoptosis in human HCT116 cells xenografted in nude mouse assessed as increased level of cleaved caspase-8 at 20 mg/kg after 6 days by Western blot analysis relative to control; assay type: functional, organism-based
Method in brief: (§3)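 Female nude mice, 6 weeks old, received 1.5 × 10^6 HCT-116 cells in the right flank. At ~750 mm3 mice were split into groups of 5 and dosed from day 19 at 20 mg kg−1 near the tumour, vehicle as control. Tumours were harvested at sacrifice on day 25 and homogenised in RIPA buffer. Equal protein loaded, transferred to PVDF, blocked in 5% milk/TBST, primary antibodies overnight at 4 °C, HRP secondary, ECL detection.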

[19] = system: A549; assay: Selectivity for human HCT8 cells over human A549 cells; assay type: functional
[20] = system: HCT-116; assay: Induction of apoptosis in human HCT116 cells assessed as late apoptotic cells at 50 uM after 48 hrs using annexin-V FITC and propidium iodide staining by flow cytometry (reference value: 1.59%); assay type: functional
[21] = system: HCT-8; assay: Inhibition of colony formation in human HCT8 cells at 15 to 50 uM after 2 weeks using crystal violet staining; assay type: functional, cell-based; method in brief: as §2
[22] = system: HCT-116; assay: Induction of apoptosis in human HCT116 cells assessed as increased level of cleaved caspase-7 at 10 to 50 uM by Western blot analysis; assay type: functional, cell-based
[23] = system: HCT-116; assay: Ratio of lithocholic acid IC50 to compound IC50 for human HCT116 cells assessed as cell viability after 48 hrs by MTT assay; assay type: functional
[24] = Selectivity ratio of human DLD1 cells over CHO cells; assay type: cell-based; details: Chinese hamster (CHO), DLD1 cells versus CHO cells
[25] = system: HCT-116; assay: Induction of apoptosis in human HCT116 cells assessed as late apoptotic cells at 25 uM after 48 hrs using annexin-V FITC and propidium iodide staining by flow cytometry (reference value: 1.59%); assay type: functional
[26] = system: HCT-116; assay: Induction of apoptosis in human HCT116 cells assessed as late apoptotic cells at 15 uM after 48 hrs using annexin-V FITC and propidium iodide staining by flow cytometry (reference value: 1.59%); assay type: functional
[27] = system: HCT-116; assay: Antitumor activity against human HCT116 cells xenografted in nude mouse assessed as reduction in tumor volume at 20 mg/kg after 6 days; assay type: functional; design: scale not given: the % may be the effect or the level left
[28] = system: HCT-116; assay: Induction of apoptosis in human HCT116 cells xenografted in nude mouse assessed as increased level of cleaved caspase-3 at 20 mg/kg after 6 days by Western blot analysis relative to control; assay type: functional, organism-based; method in brief: as §3
[29] = system: HCT-116; assay: Induction of apoptosis in human HCT116 cells xenografted in nude mouse assessed as increased level of cleaved caspase-7 at 20 mg/kg after 6 days by Western blot analysis relative to control; assay type: functional, organism-based; method in brief: as §3
[30] = Toxicity in RBC (unknown origin) assessed as hemolytic activity; assay type: cell-based, Erythrocyte; details: red blood cells
[31] = Selectivity ratio of human HCT116 cells over CHO cells; assay type: cell-based; details: Chinese hamster (CHO), HCT116 cells versus CHO cells
[32] = system: HCT-116; assay: Induction of apoptosis in human HCT116 cells assessed as apoptotic cells at 50 uM after 48 hrs using annexin-V FITC and propidium iodide staining by flow cytometry relative to lithocholic acid; assay type: functional
[33] = system: HCT-116; assay: Induction of apoptosis in human HCT116 cells assessed as early apoptotic cells at 25 uM after 48 hrs using annexin-V FITC and propidium iodide staining by flow cytometry (reference value: 4.80%); assay type: functional
[34] = Cell cycle arrest in human HCT8 cells assessed as accumulation at sub-G1 phase at 50 uM after 48 hrs using propidium iodide staining by FACS analysis; assay type: functional, cell-based; details: HCT-8; method in brief: as §1
[35] = system: A549; assay: Selectivity ratio of human HCT116 cells over human A549 cells; assay type: functional
[36] = Selectivity ratio of human HCT8 cells over human THP1 cells; assay type: ADME, cell-based, THP-1; details: HCT8 cells versus THP1 cells
[37] = Selectivity ratio of human HCT116 cells over human THP1 cells; assay type: ADME, cell-based, HCT-116; details: HCT116 cells versus THP1 cells
[38] = Selectivity ratio of human DLD1 cells over human THP1 cells; assay type: ADME, cell-based, THP-1; details: DLD1 cells versus THP1 cells
[39] = system: HCT-116; assay: Antitumor activity against human HCT116 cells xenografted in nude mouse assessed as reduction in tumor volume at 20 mg/kg measured up to 25 days; assay type: functional; design: scale not given: the % may be the effect or the level left
[40] = system: HCT-116; assay: Induction of apoptosis in human HCT116 cells assessed as increased level of procaspase-8 at 10 uM by Western blot analysis; assay type: functional, cell-based

SMILES: COC(=O)CC[C@@H](C)[C@H]1CC[C@H]2[C@@H]3CC[C@@H]4C[C@H](OC(=O)C[N+](C)(C)C)CC[C@]4(C)[C@H]3CC[C@]12C.[Cl-]
- IC50 [1]: 37 µM
- IC50 [2]: 53 µM
- IC50 [3]: 38.1 µM
- Retention_time [4]: 7.94 min

SMILES: COC(=O)CC[C@@H](C)[C@H]1CC[C@H]2[C@@H]3CC[C@@H]4C[C@H](OC(=O)C[N+]56CCN(CC5)CC6)CC[C@]4(C)[C@H]3CC[C@]12C.[Cl-]
- IC50 [1]: 76.4 µM
- IC50 [2]: 46.4 µM
- IC50 [3]: 60.7 µM
- Retention_time [4]: 7.98 min

SMILES: COC(=O)CC[C@@H](C)[C@H]1CC[C@H]2[C@@H]3CC[C@@H]4C[C@H](OC(=O)C[N+]5(C)CCCCC5)CC[C@]4(C)[C@H]3CC[C@]12C.[Cl-]
- Activity [5]: 41.19%
- Activity [6]: 80%
- IC50 [1]: 14.7 µM
- inhibition at 15 µM [7]: 50%
- selectivity ratio [8]: 2
- IC50 [2]: 13.7 µM
- inhibition [9]: Active
- Ratio [10]: 1.3
- selectivity ratio [11]: 5
- Activity [12]: 9.04%
- Activity [13]: 80%
- Activity [14]: Active
- inhibition [15]: Active
- Activity [16]: Active
- Ratio IC50 [17]: 6
- Activity [18]: Active
- selectivity ratio [19]: 2
- IC50 [3]: 11.7 µM
- Activity [20]: 26.63%
- inhibition [21]: Active
- Activity [22]: Active
- Retention_time [4]: 8.12 min
- Ratio IC50 [23]: 6
- selectivity ratio [24]: 5
- Activity [25]: 15.78%
- Activity [26]: 12.47%
- Activity [27]: 75%
- Activity [28]: Active
- Activity [29]: Active
- HC50 [30]: > 1 mM
- selectivity ratio [31]: 3
- Ratio [32]: 2
- Activity [33]: 23.57%
- Activity [34]: 40%
- selectivity ratio [35]: 2
- selectivity ratio [36]: 5
- selectivity ratio [37]: 5
- selectivity ratio [38]: 5
- Activity [39]: 75%
- Activity [40]: inactive

SMILES: COC(=O)CC[C@@H](C)[C@H]1CC[C@H]2[C@@H]3CC[C@@H]4C[C@H](OC(=O)CN)CC[C@]4(C)[C@H]3CC[C@]12C
- IC50 [1]: 30.7 µM
- IC50 [2]: 29.4 µM
- IC50 [3]: 36.7 µM

SMILES: COC(=O)CC[C@@H](C)[C@H]1CC[C@H]2[C@@H]3CC[C@@H]4C[C@H](OC(=O)C[n+]5ccccc5)CC[C@]4(C)[C@H]3CC[C@]12C.[Cl-]
- IC50 [1]: 35.4 µM
- IC50 [2]: 35.4 µM
- IC50 [3]: 26.5 µM
- Retention_time [4]: 7.84 min
